Results collected from several papers.
Compare with care: the assays were run in different laboratories.
Target: Serine/threonine-protein kinase 16 (STK16, Homo sapiens, UniProt O75716)

| SMILES | read-out | technique | concentration | remaining binding [%] |
| --- | --- | --- | --- | --- |
| O=C(c1ccc(Nc2nccc(-c3cc4ccccc4s3)n2)cc1)N1CCC(N2CCCC2)CC1 | binding | competition with immobilised ligand | 1 µM | 18 |
| COc1cnc(Nc2cccc(S(N)(=O)=O)c2)nc1N1CCN(c2ccccc2)C(=O)C1 | binding | competition with immobilised ligand | 1 µM | 30 |
| COc1cccc(CNC(=O)c2nc3scc(COCc4ccc(C(=O)O)cc4)c3c(=O)[nH]2)c1 | cell-free assay | competition with immobilised ligand | 1 µM | 87.2 |
| O=C(c1ccc(Nc2ncc(Cl)c(-c3ccc(Cl)s3)n2)cc1)N1CCC(N2CCCC2)CC1 | binding | competition with immobilised ligand | 1 µM | 0.05 |
| O=C(Nc1c[nH]nc1C(=O)NC1CCNCC1)c1cc(F)cc(F)c1 | binding | competition with immobilised ligand | 1 µM | 100 |
| COc1ccc2cc(OCC3(C(=O)O)CN(C(=O)c4ccc(F)cc4)C3)ccc2c1 | cell-free assay | competition with immobilised ligand | 1 µM | 88 |
| COc1cc(Nc2nccc(-c3cnn4nc(OC)ccc34)n2)cc(C(F)(F)F)c1 | binding | competition with immobilised ligand | 1 µM | 53 |
| N[C@@H]1CCN(c2nccc(-c3cnn4ncccc34)n2)C1 | binding | – | 1 µM | 100 |
| FC(F)(F)Oc1cccc(-c2cnc3ccc(-c4ccncc4)nn23)c1 | binding | competition with immobilised ligand | 5 µM | 40 |
| CCCCN(CCCC)C(=O)CN1C[C@H](c2cc(OC)c3c(c2)OCO3)[C@@H](C(=O)O)[C@@H]1CC(C)(C)CCC | cell-free assay | competition with immobilised ligand | 1 µM | 100 |
| COc1ncc2cc3ccccc3nc2c1C#N | cell-free assay | competition with immobilised ligand | 5 µM | 90 |
| Cc1cnc(Nc2ccc(C(=O)N3CCC(N4CCCC4)CC3)cc2)nc1-c1cc2ccccc2s1 | binding | competition with immobilised ligand | 1 µM | 3.4 |
| CNC(=O)Nc1ccc2c(c1)CC[C@@]21OC(=O)N(CC(=O)N(Cc2ccc(F)cc2)[C@@H](C)C(F)(F)F)C1=O | cell-free assay | competition with immobilised ligand | 1 µM | 84 |
| COc1ccnn2ncc(-c3ccnc(N(C)C)n3)c12 | binding | – | 1 µM | 85 |
| Cc1cc(C)c(-n2ccn3nc(-c4cccnc4)cc23)cc1NC(=O)c1cc(C#N)cc(S(F)(F)(F)(F)F)c1 | cell-free assay | competition with immobilised ligand | 0.1 µM | 64.3 |
| c1cnn2ncc(-c3ccnc(N4CCC45COC5)n3)c2c1 | binding | – | 1 µM | 78 |
| CNC(=O)[C@@H]1CC[C@@H](n2c(-c3ccc4cnccc4c3)nc3ccc(C(=O)NCc4cccc(C(N)=O)c4)cc32)C1 | binding | competition with immobilised ligand | 1 µM | 100 |
| Cc1cnn2ncc(-c3ccnc(N(C)C)n3)c2c1 | binding | – | 1 µM | 91 |
| CN(C)CC#Cc1ccc(OCCCc2sc(N3CCc4cccc(C(=O)Nc5nc6ccccc6s5)c4C3)nc2C(=O)O)c(F)c1 | cell-free assay | competition with immobilised ligand | 1 µM | 92 |
| F[C@@H]1CCN(c2nccc(-c3cnn4ncccc34)n2)C1 | binding | – | 1 µM | 100 |
| CCN1CCN(Cc2ccc(C(=O)Nc3ccc(C)c(Oc4ccc5c(c4)CC(=O)N5)c3)cc2C(F)(F)F)CC1 | binding | competition with immobilised ligand | 1 µM | 100 |
